# Source: PubChem
# Cneo AK release: Cryptococcus neoformans lysis via adenylate kinase release; C. neoformans lysis, adenylate kinase release luminescence, 4 h; normalised: neutral wells 0, clomiphene wells 100; lysis activity, % at 15 µM; hit rate 0.2% among 360,000; AID 651654;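 active means mean lysis activity across replicates of at least 80%, whatever share of replicates individually reach that level; inactive means mean lysis activity below 80%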
#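 Test system: log-phase Cryptococcus neoformans yeast cells. Input: 5 × 10^6 yeast cells/mL. Medium: fresh YPD growth medium. Doses: single dose. Incubation: static 4 h at 37 °C with compound, 1 h detection. Measured by: luminescent adenylate kinase detection reagent. Read-out: signal increase indicating cell lysis. Benchmarks: Clomiphene.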
# Statin myotox sup: protects C2C12 myotubes from simvastatin toxicity; ATP luminescence, 48 h; scaled: DMSO 0, geranylgeraniol control 100; rescue of ATP level, % at 7.49 µM; hit rate 0.78% among 330,000;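 active means mean ATP rescue above about 67%, or every replicate alone reaching that limit, limit read from the data, passing the limit was not always enough; inconclusive means no clear call, values can overlap the other calls; inactive means mean under the limit and some replicate under it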;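 further: myotubes were challenged with 10 µM simvastatin during compound exposure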
# DENV2 CPE: protects cells from dengue virus 2 cytopathic effect | DENV2-infected cells, cytopathic effect rescue, plate reader | CPE inhibition, % at 9.99 µM | hit rate 1.7% among 350,000; in the data active means CPE inhibition above about 20%, passing the limit was not always enough; inconclusive means no clear call, values can overlap the other calls; tested in BHK-21 cells;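 further: 0% = median of neutral control wells and 100% = median of positive control wells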
# ERp5 block: inhibitors of human ERp5 | ERp5 insulin aggregation, absorbance 650 nm, 90 min | inhibition, % at 9.99 µM | hit rate 0.05% among 350,000;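 active means mean replicate inhibition above about 25%, with every replicate also reaching it, limit read from the data, passing the limit was not always enough; inconclusive means only one of those two criteria met; inactive means neither criterion met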
# Target sequence (Q15084 whole entry, looked up): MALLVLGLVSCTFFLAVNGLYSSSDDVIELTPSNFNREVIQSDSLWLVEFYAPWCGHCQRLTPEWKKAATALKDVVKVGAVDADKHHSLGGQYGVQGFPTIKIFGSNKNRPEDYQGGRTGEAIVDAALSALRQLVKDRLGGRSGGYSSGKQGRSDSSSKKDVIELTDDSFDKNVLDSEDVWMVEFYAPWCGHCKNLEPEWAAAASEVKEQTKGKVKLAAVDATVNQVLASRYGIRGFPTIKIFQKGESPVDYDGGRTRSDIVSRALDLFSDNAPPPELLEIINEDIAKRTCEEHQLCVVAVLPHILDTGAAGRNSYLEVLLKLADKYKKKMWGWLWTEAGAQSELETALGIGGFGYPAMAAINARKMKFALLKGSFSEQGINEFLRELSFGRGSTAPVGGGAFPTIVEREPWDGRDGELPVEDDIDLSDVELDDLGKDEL
# F508del corr: correctors of CFTR F508del function in bronchial epithelial cells; CFBE cells, YFP halide quenching; stimulated with forskolin plus potentiator P3; % fluorescence drop versus neutral controls; hit rate 0.36% among 350,000; activity (quench increase), % at 7.58 µM; AID 720511;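 active means mean added fluorescence quench of at least 8% versus neutral control, with both replicates also reaching 8%; inconclusive means only one of the mean or replicate conditions met; inactive means mean below 8% and not both replicates reaching 8%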;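 further: cells transiently co-express mutant CFTR-F508del with the halide-sensitive YFP; corrector assay measuring rescue of mutant channel to the surface after 24 h compound exposure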
# PDI turbidity: inhibitors of human protein disulfide isomerase; P07237; PDI insulin aggregation turbidity, A650, 90 min; inhibition, % at 10 µM; hit rate 0.052% among 350,000; AID 588391;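 active means mean inhibition across replicates of 30% or more, whatever share of single replicates reach that level; inconclusive means mean inhibition below 30% while every single replicate reaches 30%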
# * hit, by the source's call; ? = inconclusive; . = no result shown. The list is not random: actives were taken first. Their share in the collection is about 2.3%.
SMILES,Cneo AK release,Statin myotox sup,DENV2 CPE,ERp5 block,F508del corr,PDI turbidity
COCC(=O)N(C)C[C@H]1Oc2cc(-c3ccncc3)ccc2S(=O)(=O)N([C@H](C)CO)C[C@H]1C,0,6,74*,-1,2,.
CCC(C)(C)C1CCc2[nH]nc(C(=O)NCc3ccc(Cl)cc3)c2C1 (stereo not drawn),-1,14,-13,0,1,-2
Cc1ccc(-n2ncc(C(=O)N3CCc4ccccc4C3)c2NC(=O)c2ccco2)cc1C,.,77*,.,.,.,0
O=C(NCCN1C(=O)C2C3C=CC(C3)C2C1=O)Nc1cccnc1 (stereo not drawn),-4,-1,29*,1,3,.
Cn1nc(C(=O)N2CCC(C(N)=O)CC2)c2c1-c1ccccc1SC2,-1,-1,25*,3,5,-3
CO[C@H]1CN(C)C(=O)c2ccc(NC(=O)c3cccc(F)c3)cc2OC[C@H](C)N(C)C[C@H]1C,-4,-9,-8,3,-1,.
COc1ccc2c3c([nH]c2c1)[C@@H](CO)N(C(=O)C1CCCC1)CC31CCN(C(=O)NC(C)C)CC1,.,.,-4,27*,0,.
O=C(C[C@H]1CC[C@@H](NC(=O)c2ccc3c(c2)OCO3)[C@@H](CO)O1)NCc1ccc(Oc2ccccc2)cc1,1,-1,5,-3,1,.
CC(=O)n1cc(CO)c2ccccc21,-1,15,35*,-3,-3,.
CCOC(=O)Cn1cc(-c2ccccc2)nn1,.,11,.,.,.,-11
CCC(=O)N1CC[C@@H]2[C@@H](CO)Nc3ccc(-c4ccc(OC)cc4)cc3[C@@H]21,-18,6,131*,.,3,.
C[C@H](NC(=O)C[C@@H]1CC[C@@H]2[C@H](COC[C@@H](O)CN2C(=O)Nc2cccc(F)c2)O1)c1ccccc1,90*,-17,2,0,-2,.
CC(=O)c1cccc(NC(=O)c2ccc(NC(=O)CCS(=O)(=O)c3cccs3)cc2)c1,1,10,28*,5,-1,4
COc1ccc(N2CCN(C(=O)CSc3nnc(COc4cccc5cccnc45)o3)CC2)cc1,0,1,4,-3,2,-2
Cc1ccc(S(=O)(=O)N(CC(=O)NCc2ccncc2)Cc2ccccc2F)cc1,-1,1,3,2,1,8
COc1ccc(S(=O)(=O)N[C@@H]2CC[C@H](CCNC(=O)Cc3ccccn3)O[C@@H]2CO)cc1,1,-11,10,2,2,.
O=C(C[C@H]1CC[C@@H](NC(=O)c2ccc3c(c2)OCO3)[C@H](CO)O1)NCc1ccc(Oc2ccccc2)cc1,-1,68*,0,5,1,.
O=c1c(OC2OC(CO)C(O)C(O)C2OC2OC(CO)C(O)C(O)C2OC2OC(CO)C(O)C(O)C2O)c(-c2ccc(O)c(O)c2)oc2cc(O)cc(O)c12 (stereo not drawn),1,-1,16,3,-1,.
CC(C)NC(=O)N(C)C[C@H]1Oc2cc(-c3ccncc3)ccc2S(=O)(=O)N([C@@H](C)CO)C[C@H]1C,5,-17,-4,4,1,.
CCOC(=O)Cc1csc(N/N=C/c2cccc([N+](=O)[O-])c2)n1,-2,-29,29*,1,-1,8
CCCNC(=O)N1[C@H](CO)[C@H](c2ccccc2)C12CN(C(=O)C1CCCCC1)C2,.,.,14,-2,0,.
C[C@H](CO)N1C[C@H](C)[C@H](CN(C)C(=O)C2CCCCC2)OCc2cn(nn2)CCCC1=O,-2,-9,1,2,-4,.
CCCCn1c(N)c(N(CCOC)C(=O)c2cc(=O)[nH]c3ccccc23)c(=O)[nH]c1=O,1,7,73*,2,-2,2
C[C@@H]1CN([C@H](C)CO)C(=O)Cc2cc(NC(=O)Nc3cccc4ccccc34)ccc2O[C@@H]1CN(C)Cc1ccccc1,5,-4,3,-3,2,.
COCC(=O)Nc1ccc2c(c1)[C@H]1C[C@@H](CC(=O)O)O[C@@H](CO)[C@H]1O2,.,.,43*,4,-1,.
SMILES,Cneo AK release,Statin myotox sup,DENV2 CPE,ERp5 block,F508del corr,PDI turbidity
CC(C)NC(=O)N1[C@@H]2CN(C(=O)Nc3ccccc3)c3ccccc3[C@@H]2[C@@H]1CO,-4,13,-4,-1,-3,.
CCCc1cc(=O)[nH]c(SCC(=O)Nc2ccccc2C#N)n1,0,98*,.,.,.,6
Cc1noc(C)c1S(=O)(=O)N(C)C[C@H]1OCCCC[C@@H](C)Oc2ccc(NC(=O)Nc3ccc4c(c3)OCO4)cc2C(=O)N([C@@H](C)CO)C[C@H]1C,-3,.,86*,.,-1,.
Cc1ccc(S(=O)(=O)c2c(CO)c(-c3ccccc3)nn2C)cc1,.,.,3,-5,0,-8
CC(C)CC#Cc1cnc2c(c1)C(=O)N([C@@H](C)CO)C[C@H](C)[C@H](CN(C)C(=O)c1ccc3c(c1)OCO3)O2,85*,21,-13,5,2,.
O=C(NCC1CCCO1)c1ccc(C(=O)NCC2CCCO2)cc1 (stereo not drawn),.,4,.,.,.,11
Clc1ccc(C2=Nc3cc(Cl)ccc3OC2)cc1,.,.,-2,-1,-2,1
CCOc1ccc(CCN2C(=O)C(=O)N([C@@H](CC(C)C)CN3CCC[C@@H]3CN3C(=O)C(=O)NC[C@@H]3Cc3ccccc3)C[C@@H]2Cc2ccc(O)cc2)cc1,-2,15,7,2,-1,54*
CC1(C)C(C=C(Cl)Cl)C1C(=O)N/N=C/c1ccccc1F (stereo not drawn),-1,-2,-4,4,2,0
O[C@@H]1CN(Cc2cccs2)[C@@H](c2ccccc2)C[C@H]1n1cc(-c2ccc(F)cc2)nn1,-1,8,51*,-5,-4,2
Nc1ccn([C@@H]2O[C@H](C(=O)NCc3ccc4c(c3)OCO4)[C@@H](O)[C@H]2O)c(=O)n1,1,-7,-3,0,1,.
CCC(=O)N(C)C[C@@H]1Oc2cc(Br)ccc2S(=O)(=O)N([C@@H](C)CO)C[C@H]1C,-1,-11,4,4,-1,.
CCC(=O)N1CC2(C1)[C@H](c1ccccc1)[C@@H](CO)N2C(=O)NC(C)C,.,.,29*,-1,-1,.
C[C@H]1CN([C@@H](C)CO)S(=O)(=O)c2ccc(-c3ccc(C#N)cc3)cc2O[C@@H]1CN(C)Cc1cccc(F)c1,-3,-39,0,12,3,.
Cc1ccc(NC(=O)Nc2ccc3c(c2)C(=O)N(C)[C@@H]2CC[C@@H](CC(=O)O)O[C@H]2CO3)cc1,4,9,-7,1,0,.
CN(C)CC(=O)N1[C@H](C#N)[C@H](c2ccc(C#CC3CCCCC3)cc2)[C@@H]1CO,0,-15,40*,7,-2,.
Cc1noc(C)c1S(=O)(=O)Nc1ccc2c(c1)C(=O)N([C@@H](C)CO)C[C@H](C)[C@H](CN(C)Cc1ccc(C(=O)O)cc1)OCCCC[C@@H](C)O2,-1,.,50*,0,0,.
COc1ccc(NC(=O)N(C)C[C@@H]2OCCCC[C@H](C)Oc3ccc(NS(=O)(=O)c4ccccc4)cc3C(=O)N([C@H](C)CO)C[C@H]2C)cc1,-2,.,58*,-7,0,.
O=C(CCCCCN1C(=O)c2ccccc2C1=O)Nc1ccc2c(c1)OCCO2,-2,109*,.,.,.,-4
C[C@@H]1CCCCO[C@@H](CN(C)S(=O)(=O)c2cccs2)[C@H](C)CN([C@@H](C)CO)C(=O)c2cc(NC(=O)Nc3ccc(F)cc3)ccc2O1,-3,84*,-5,0,0,.
O=C(C[C@@H]1C[C@@H]2c3cc(NS(=O)(=O)c4ccc(F)cc4)ccc3O[C@@H]2[C@H](CO)O1)N1CCOCC1,2,-2,9,5,0,.
Cc1cc2c(cc1S(=O)(=O)Nc1ccc(F)cc1)n(C)c(=O)c(=O)n2C,-4,2,-5,5,11*,.
CCOc1ccccc1C(=O)n1nc(C)cc1C,2,114*,.,.,.,9
